# Results of several laboratories.
# Cell line: SW-620
# Effect on: cell growth or viability
Compound,method,concentration,time,endpoint,value
COc1ccc(C(=O)/C=C/c2cccc(Br)c2)cc1S(N)(=O)=O,SRB,10 µM,,inhibition,120%
COc1cc(Nc2nccc(-c3cnn4nc(OC)ccc34)n2)cc(C(F)(F)F)c1,ATP luminescence,,,IC50,160 nM
COc1cccc2c1C(=O)c1c(O)c3c(c(O)c1C2=O)C[C@@](O)(C(=O)CO)C[C@@H]3O[C@H]1C[C@H](N)[C@H](O)[C@H](C)O1,MTT,,48 h,IC50,2.57 µg/mL
COc1ccc(C(=O)/C=C/c2cccnc2)cc1S(N)(=O)=O,SRB,10 µM,,inhibition,87%
COc1cccc(Oc2ccccc2NC(=O)CNC(=O)c2cccc3ccccc23)c1,SRB,,48 h,GI50,166 nM
Cc1ccc(Cn2cnc3ccc(/C=C/C(=O)NO)cc3c2=O)cc1,SRB,,48 h,IC50,1430 nM
CC(=O)Nc1cccc(-n2c(=O)n(C3CC3)c(=O)c3c(Nc4ccc(I)cc4F)n(C)c(=O)c(C)c32)c1,resazurin,50 nM,72 h,viability,25.7%
COc1ccc(C(=O)/C=C/c2ccccc2Br)cc1S(N)(=O)=O,SRB,,48 h,GI50,1800 nM
O=C(/C=C/c1ccc2ncn(Cc3ccccc3)c(=O)c2c1)NO,SRB,,48 h,IC50,1520 nM
CC[C@H](C)C(=O)O[C@H]1C[C@@H](C)C=C2C=C[C@H](C)[C@H](CC[C@@H]3C[C@@H](O)CC(=O)O3)[C@H]21,SRB,,72 h,IC50,0.03 µg/mL
CCn1cnc2cc(/C=C/C(=O)NO)ccc2c1=O,SRB,,48 h,IC50,2970 nM
COc1ccc(C(=O)/C=C/c2cccc(Cl)c2Cl)cc1S(N)(=O)=O,SRB,10 µM,,inhibition,147%
O=C(/C=C/c1ccc2c(=O)n(CCO)cnc2c1)NO,SRB,,48 h,IC50,3680 nM
CC[C@H](C)C(=O)O[C@H]1CCC=C2C=C[C@H](C)[C@H](CC[C@@H]3C[C@@H](O)CC(=O)O3)[C@H]21,SRB,,72 h,IC50,0.48 µg/mL
O=C(/C=C/c1ccc2ncn(Cc3ccc(Cl)cc3)c(=O)c2c1)NO,SRB,,48 h,IC50,2570 nM
S=C([S][Au-][P+](CCCCCC[P+]([Au-][S]C(=S)n1cccn1)(c1ccccc1)c1ccccc1)(c1ccccc1)c1ccccc1)n1cccn1,,,,GI50,4490 nM
